Measured values published in ChEMBL document CHEMBL4665734, “Optimization of globomycin analogs as novel gram-negative antibiotics” (Bioorg Med Chem Lett, 2020).
Values after ≈ are worked out from the molar mass of the structure shown.

Key:
Escherichia coli = assay: Inhibition of LspA in Escherichia coli CFT073imp4213 harboring outer membrane-permeable mutant assessed as inhibition of bacterial growth
Method in brief: (§1)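 Read-out is the minimum inhibitory concentration, reported in µM.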

Escherichia coli CFT073 = assay: Inhibition of LspA in wild type Escherichia coli CFT073 assessed as inhibition of bacterial growth; method in brief: as §1
[1] = Growth inhibition of Staphylococcus aureus USA300

Structure (SMILES) | MIC (Escherichia coli) [µM] | MIC (Escherichia coli CFT073) [µM] | MIC [1] [µM]
CCCCCCCCCC[C@H]1OC(=O)CNC(=O)[C@H]([C@H](C)O)NC(=O)[C@H](CO)NC(=O)[C@H]([C@H](C)CC)NC(=O)[C@H](CC(C)C)N(C)C(=O)[C@@H]1C | 0.016 (≈ 0.0114 µg/mL) | 5.4 (≈ 3.84 µg/mL) | 25 (≈ 17.8 µg/mL)
CCCCCC[C@H]1OC(=O)CNC(=O)[C@H]([C@H](C)O)NC(=O)[C@H](CN)NC(=O)[C@H]([C@@H](C)O)NC(=O)[C@H](CC(C)C)N(C)C(=O)[C@@H]1C | 50 (≈ 32.1 µg/mL) | > 100 | > 100
CCCCCC[C@H]1OC(=O)CNC(=O)[C@H]([C@H](C)O)NC(=O)[C@H](CN)NC(=O)[C@H]([C@@H](C)OC)NC(=O)[C@H](CC(C)C)N(C)C(=O)[C@@H]1C | 7.7 (≈ 5.06 µg/mL) | > 100 | > 100
CCCCCC[C@H]1OC(=O)CNC(=O)[C@H]([C@H](C)O)NC(=O)[C@H](CN)NC(=O)[C@H](Cc2ccccc2)NC(=O)[C@H](CC(C)C)N(C)C(=O)[C@@H]1C | 0.8 (≈ 0.551 µg/mL) | 50 (≈ 34.4 µg/mL) | > 100
CCCCCCCCCC[C@H]1OC(=O)CNC(=O)[C@H]([C@H](C)O)NC(=O)[C@H](CNC(=N)N)NC(=O)[C@H]([C@@H](C)CC)NC(=O)[C@H](CC(C)C)N(C)C(=O)[C@@H]1C | 1.6 (≈ 1.2 µg/mL) | 50 (≈ 37.6 µg/mL) | 13 (≈ 9.79 µg/mL)
CCCCCCCCCC[C@H]1OC(=O)CNC(=O)[C@H]([C@H](C)O)NC(=O)[C@H](CCN)NC(=O)[C@H]([C@@H](C)CC)NC(=O)[C@H](CC(C)C)N(C)C(=O)[C@@H]1C | 0.39 (≈ 0.283 µg/mL) | 25 (≈ 18.1 µg/mL) | 13 (≈ 9.42 µg/mL)
CCCCCC[C@H]1OC(=O)CNC(=O)[C@H]([C@H](C)O)NC(=O)[C@H](CN)NC(=O)[C@H](CC(C)C)NC(=O)[C@H](CC(C)C)N(C)C(=O)[C@@H]1C | 0.4 (≈ 0.262 µg/mL) | 25 (≈ 16.4 µg/mL) | > 100
CCCCCC[C@H]1OC(=O)CNC(=O)[C@H]([C@H](C)O)NC(=O)[C@H](CN)NC(=O)[C@H]([C@H](C)CC)NC(=O)[C@H](CC(C)C)N(C)C(=O)[C@@H]1C | 0.053 (≈ 0.0347 µg/mL) | 8.6 (≈ 5.63 µg/mL) | > 100
CCCCCCCCCC[C@H]1OC(=O)CNC(=O)[C@H]([C@H](C)O)NC(=O)[C@H](CO)NC(=O)[C@H]([C@@H](C)CC)NC(=O)[C@H](CC(C)C)N(C)C(=O)[C@@H]1C | 0.016 (≈ 0.0114 µg/mL) | 9.4 (≈ 6.69 µg/mL) | 25 (≈ 17.8 µg/mL)
CCCCCC[C@H]1OC(=O)CNC(=O)[C@H]([C@H](C)O)NC(=O)[C@H](CN)NC(=O)[C@H](c2ccccc2)NC(=O)[C@H](CC(C)C)N(C)C(=O)[C@@H]1C | 1.6 (≈ 1.08 µg/mL) | 71 (≈ 47.9 µg/mL) | > 100
CCCCCC[C@H]1OC(=O)CNC(=O)[C@H]([C@H](C)O)NC(=O)[C@H](CN)NC(=O)[C@H](C2CCCCC2)NC(=O)[C@H](CC(C)C)N(C)C(=O)[C@@H]1C | 0.059 (≈ 0.0402 µg/mL) | 3.1 (≈ 2.11 µg/mL) | > 100
CCCCCCCCCC[C@H]1OC(=O)CNC(=O)[C@H]([C@H](C)O)NC(=O)[C@H](C)NC(=O)[C@H]([C@@H](C)CC)NC(=O)[C@H](CC(C)C)N(C)C(=O)[C@@H]1C | 25 (≈ 17.4 µg/mL) | 100 (≈ 69.6 µg/mL) | 25 (≈ 17.4 µg/mL)
CCCCCCCCCC[C@H]1OC(=O)CNC(=O)[C@H]([C@H](C)O)NC(=O)[C@H](CN)NC(=O)[C@H]([C@@H](C)CC)NC(=O)[C@H](CC(C)C)N(C)C(=O)[C@@H]1C | 0.03 (≈ 0.0213 µg/mL) | 2.2 (≈ 1.56 µg/mL) | 13 (≈ 9.24 µg/mL)
CCCCCCCCCC[C@H]1OC(=O)CNC(=O)[C@H]([C@H](C)O)NC(=O)[C@H](Cc2c[nH]cn2)NC(=O)[C@H]([C@@H](C)CC)NC(=O)[C@H](CC(C)C)N(C)C(=O)[C@@H]1C | 6.3 (≈ 4.8 µg/mL) | 100 (≈ 76.2 µg/mL) | 25 (≈ 19.1 µg/mL)
CCC[C@H]1C(=O)N[C@@H](C2CCCCCC2)C(=O)N[C@@H](CN)C(=O)N[C@@H]([C@H](C)O)C(=O)NCC(=O)O[C@H](CC2CC3CCC2C3)[C@@H](C)C(=O)N1C (stereo in doubt; 26) | 0.041 (≈ 0.0289 µg/mL) | 0.97 (≈ 0.684 µg/mL) | –
CCC[C@H]1C(=O)N[C@@H](C2CCCCCC2)C(=O)N[C@@H](CN)C(=O)N[C@@H]([C@H](C)O)C(=O)NCC(=O)O[C@H](CC2CC3CCC2C3)[C@@H](C)C(=O)N1C (stereo in doubt; 27) | 0.009 (≈ 0.00634 µg/mL) | 0.78 (≈ 0.55 µg/mL) | –
